Results taken from the M2OR odorant receptor database.
Residue numbers refer to the chain shown, from its start.

Experiments:
Details in all cases: stereoisomer not certain
OR8B3 H20R Q24R M114I = system: T1, OR8B3 H20R Q24R M114I
T1 sequence (whole entry): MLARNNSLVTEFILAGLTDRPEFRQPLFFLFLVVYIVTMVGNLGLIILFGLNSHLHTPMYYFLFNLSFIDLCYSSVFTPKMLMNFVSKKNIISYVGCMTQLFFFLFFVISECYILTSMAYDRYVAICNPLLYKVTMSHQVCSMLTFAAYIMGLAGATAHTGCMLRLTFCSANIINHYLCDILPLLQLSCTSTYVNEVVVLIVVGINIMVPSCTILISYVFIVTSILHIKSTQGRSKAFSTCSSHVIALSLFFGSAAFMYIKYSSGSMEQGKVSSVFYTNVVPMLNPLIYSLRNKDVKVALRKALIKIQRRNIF
How it was run: (§1)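 Transient luciferase assays in mammalian cell lines were common, though methods varied by source. The values come from published papers and their supplementary material, with extra details from the original authors when needed. Responsive refers to a measured signal the original authors judged statistically different from baseline, and non-responsive (inactive) to the remainder.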

OR8B3 H20R Q24R Y113H = system: T2, OR8B3 H20R Q24R Y113H
T2 sequence (whole entry): T1 sequence (whole entry) with Y113H, I114M
How it was run: as §1

OR8B3 H20R Q24R = system: T3, OR8B3 H20R Q24R
T3 sequence (whole entry): T1 sequence (whole entry) with I114M
How it was run: as §1

OR8B4 (Homo sapiens) = molecular target: T4, OR8B4 (Homo sapiens) (UniProt Q96RC9)
T4 sequence (whole entry): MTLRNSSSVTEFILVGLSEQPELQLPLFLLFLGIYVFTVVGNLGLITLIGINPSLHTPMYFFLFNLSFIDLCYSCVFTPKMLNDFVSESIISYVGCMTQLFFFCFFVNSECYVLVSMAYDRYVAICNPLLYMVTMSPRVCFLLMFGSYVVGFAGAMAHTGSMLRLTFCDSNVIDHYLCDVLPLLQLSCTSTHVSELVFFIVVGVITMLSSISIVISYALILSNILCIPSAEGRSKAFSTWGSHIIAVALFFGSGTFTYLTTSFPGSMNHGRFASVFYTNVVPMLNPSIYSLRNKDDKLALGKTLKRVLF
How it was run: as §1

OR8B4 = system: T5, OR8B4
T5 sequence (whole entry): T4 sequence (whole entry) with E22G
How it was run: as §1

OR8B8 (Homo sapiens) = molecular target: T6, OR8B8 (Homo sapiens) (UniProt Q15620)
T6 sequence (whole entry): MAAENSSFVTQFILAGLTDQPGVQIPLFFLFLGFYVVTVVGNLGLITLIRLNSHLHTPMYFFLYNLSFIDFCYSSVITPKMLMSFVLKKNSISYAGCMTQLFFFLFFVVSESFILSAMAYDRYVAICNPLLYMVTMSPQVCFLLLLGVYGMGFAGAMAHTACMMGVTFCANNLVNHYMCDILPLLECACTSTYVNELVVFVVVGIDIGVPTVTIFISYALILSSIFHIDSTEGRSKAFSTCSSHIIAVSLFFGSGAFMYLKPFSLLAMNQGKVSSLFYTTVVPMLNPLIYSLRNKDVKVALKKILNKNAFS
How it was run: as §1

OR8B8 L101P = system: T7, OR8B8 L101P
T7 sequence (whole entry): T6 sequence (whole entry) with L101P
How it was run: as §1

OR8D1 (Homo sapiens) = molecular target: T8, OR8D1 (Homo sapiens) (UniProt Q8WZ84)
T8 sequence (whole entry): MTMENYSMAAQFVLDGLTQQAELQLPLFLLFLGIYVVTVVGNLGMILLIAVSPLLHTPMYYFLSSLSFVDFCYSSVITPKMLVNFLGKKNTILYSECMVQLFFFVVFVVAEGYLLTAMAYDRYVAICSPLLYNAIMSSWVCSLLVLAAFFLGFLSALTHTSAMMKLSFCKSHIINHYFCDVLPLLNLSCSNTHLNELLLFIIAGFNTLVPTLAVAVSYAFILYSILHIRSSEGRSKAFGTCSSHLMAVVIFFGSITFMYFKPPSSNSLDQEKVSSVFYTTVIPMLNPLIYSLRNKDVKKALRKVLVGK
How it was run: as §1

OR8D1 C127G L194P = system: T9, OR8D1 C127G L194P
T9 sequence (whole entry): T8 sequence (whole entry) with C127G, L194P
How it was run: as §1

OR8D1 L194P = system: T10, OR8D1 L194P
T10 sequence (whole entry): T8 sequence (whole entry) with L194P
How it was run: as §1

Measured: odorant receptor agonist call

CC1=C(O)C(=O)OC1C (configuration not stated)
active: OR8D1 (Homo sapiens)
inactive: all other assays above

CCC(C)CCC(=O)[O-] (configuration not stated)
inactive: OR8D1 (Homo sapiens)

COC(=O)C(C)C
inactive: OR8D1 (Homo sapiens)

CC(CO)CS (configuration not stated)
inactive: OR8B4 (Homo sapiens) | OR8B8 (Homo sapiens) | OR8D1 (Homo sapiens)

CCCSSCCC
inactive: OR8D1 (Homo sapiens)

CCCC(S)CCOC(C)=O (configuration not stated)
inactive: all assays above

COC1=C(C)OC(C)C1=O (configuration not stated)
inactive: OR8D1 (Homo sapiens)

CC1=C(O)C(=O)C(C)O1 (configuration not stated)
inactive: all assays above

CCCCCC(=O)OCC
inactive: OR8D1 (Homo sapiens)

C=CC(=O)CCCCC
inactive: OR8D1 (Homo sapiens)

CCCCCC(=O)C(C)C(C)=O (configuration not stated)
inactive: OR8B4 (Homo sapiens) | OR8B8 (Homo sapiens) | OR8D1 (Homo sapiens)

Cc1cnc(C)c(C)n1
inactive: all assays above

CCC1OC(C)=C(O)C1=O (configuration not stated)
inactive: all assays above

CC(=O)c1ccc(C)cc1
inactive: OR8D1 (Homo sapiens)

CCc1cccc(O)c1
inactive: OR8D1 (Homo sapiens)

CCC(S)C(C)CO (configuration not stated)
inactive: OR8B4 (Homo sapiens) | OR8B8 (Homo sapiens) | OR8D1 (Homo sapiens)

CCC(=O)C1=NCCC1
inactive: OR8D1 (Homo sapiens)

CCCCCCCC(=O)[O-].[H+]
inactive: OR8D1 (Homo sapiens)

CCCC(S)CCO (configuration not stated)
inactive: OR8D1 (Homo sapiens)

CCC(S)C(C)=O (configuration not stated)
inactive: OR8D1 (Homo sapiens)

C=C(C)c1ccc(C)cc1
inactive: OR8D1 (Homo sapiens)

CC1CCCCCCCCCCCCC(=O)C1 (configuration not stated)
inactive: OR8B4 (Homo sapiens) | OR8B8 (Homo sapiens) | OR8D1 (Homo sapiens)

CCCCCCCC1CCCC(=O)O1 (configuration not stated)
inactive: OR8D1 (Homo sapiens)

CCCCCCC=CCCC=O
not listed: OR8D1 L194P
inactive: all other assays above

CCc1ccc(O)cc1
inactive: OR8D1 (Homo sapiens)

CCCCC(S)C(C)CO (configuration not stated)
inactive: OR8B4 (Homo sapiens) | OR8B8 (Homo sapiens) | OR8D1 (Homo sapiens)

CC1=NC(C)C(C)S1 (configuration not stated)
inactive: all assays above

CCCCCC(S)C(C)CO (configuration not stated)
inactive: OR8B4 (Homo sapiens) | OR8B8 (Homo sapiens) | OR8D1 (Homo sapiens)

Cc1cccc(O)c1
inactive: OR8D1 (Homo sapiens)

CCCCCC1CCC(=O)O1 (configuration not stated)
inactive: OR8D1 (Homo sapiens)

CCC1OC(=O)C(O)=C1C (configuration not stated)
active: OR8D1 (Homo sapiens)
inactive: all other assays above

CCc1ncc(C)nc1CC
inactive: OR8D1 (Homo sapiens)

CSCSC
inactive: OR8D1 (Homo sapiens)

CC(C)CC=O
inactive: OR8D1 (Homo sapiens)

CCCCCCCC(C)=O
inactive: OR8D1 (Homo sapiens)

CCCCCC(C)O (configuration not stated)
inactive: OR8D1 (Homo sapiens)

CC(=O)c1c(C)c([N+](=O)[O-])c(C(C)(C)C)c([N+](=O)[O-])c1C
inactive: OR8B4 (Homo sapiens) | OR8B8 (Homo sapiens) | OR8D1 (Homo sapiens)
